# In paper PMC5905335 (Cancer discovery, 2017):
# Values joined by “and” are separate entries in the source; they are usually repeats but may differ in a detail not shown here. Equal entries are not always repeated. Where two headings read alike, the source gives them in different places.
# Columns and labels:
# [1] = assay type: in vivo; details: Part 1 and Part 2; none considered related to study treatment
# [2] = Plasma pharmacokinetics after single and multiple daily dosing; details: human, in vivo; for Vd/F: Vz/F; for half-life: t1/2, mean (SD)
# [3] = tested on: PARP; assay: PBMC PARP activity; assay type: in vivo, human
# [4] = tested on: BRCA mutation–associated breast cancer; assay: Antitumor activity; assay type: in vivo, human; details: 1.0 mg/day, BRCA1/2 mutation
# Outline: (§1)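 Adults with advanced solid tumours received oral test compound 1.0 mg once daily, continuously in 28-day cycles, in the expansion part. Entry required germline BRCA1/2 mutation confirmed by BRACAnalysis or local laboratory (ovarian/peritoneal, breast, prostate, pancreatic), DNA repair deficiency, or SCLC or Ewing sarcoma. Investigators assessed response by RECIST 1.1. ORR had exact 95% CI (Clopper–Pearson); PFS was estimated by Kaplan–Meier.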
# [5] = tested on: BRCA-mutated ovarian cancer; assay: Antitumor activity; assay type: in vivo, human
# Outline: as §1
# [6] = tested on: small cell lung cancer; assay: Antitumor activity; assay type: in vivo, human; details: 1.0 mg/day
# Outline: as §1
# [7] = tested on: pancreatic cancer; assay: Antitumor activity; assay type: in vivo, human
# Outline: as §1
# [8] = tested on: Ewing sarcoma; assay: Antitumor activity; assay type: in vivo, human; details: 1.0 mg/day, n = 13, CR + PR + SD ≥16 weeks
# Outline: as §1
# [9] = Urinary elimination of parent compound; assay type: in vivo, human; details: daily dosing between 0.025 and 1.1 mg
# Outline: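 In dose escalation, fasted patients took a single oral dose, with PK sampling over 1 week. They then took the dose once daily for 28 days, followed by a 1-week break for sampling (doses 0.025–1.1 mg/day, 3+3 design). Urine was assayed by validated LC/MS-MS (LLOQ 25.0 pg/mL). Ae0–24, Fe0–24 and ARC0–24 came from noncompartmental analysis.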
# [10] = tested on: PARP–DNA complexes; details: in vitro, comparison with other PARP1/2 inhibitors, cited from earlier work
# [11] = tested on: PARP1/2; details: cited from earlier work
structure (smiles),measurement,setting,value
Cn1ncnc1[C@H]1c2n[nH]c(=O)c3cc(F)cc(c23)N[C@@H]1c1ccc(F)cc1 [talazoparib],deaths associated with an AE during the study,[1],eight
same,"dose proportionality parameter β for AUC0–24, estimate (95% CI)",[2],0.95 (0.84–1.05)
same,"dose proportionality parameter β for Cmax, estimate (95% CI)",[2],1.11 (1.01–1.20)
same,time to maximum plasma concentration (Cmax),[2],≤ 2 h
same,AUC(0-inf),[2]; 0.025 mg,5.33 ng·h/mL
same,AUC(0-t),"[2]; 0.025 mg, AUC0–24, mean (SD)",0.952 ng·h/mL
same,AUC(0-t),"[2]; 0.025 mg, AUC0–t, mean (SD)",3.6 ng·h/mL
same,Cmax,"[2]; 0.025 mg, mean (SD)",0.06 ng/mL
same,Tmax,"[2]; 0.025 mg, Tmax, median (min, max)",7.92 h
same,Vd/F,"[2]; 0.025 mg, mean (SD)",756 L
same,half-life,[2]; 0.025 mg,100 h
same,AUC(0-inf),[2]; 0.05 mg,8.32 ng·h/mL
same,AUC(0-t),"[2]; 0.05 mg, AUC0–24, mean (SD)",1.16 ng·h/mL
same,AUC(0-t),"[2]; 0.05 mg, AUC0–t, mean (SD)",5.34 ng·h/mL
same,Cmax,"[2]; 0.05 mg, mean (SD)",0.0797 ng/mL
same,Vd/F,"[2]; 0.05 mg, mean (SD)",1240 L
same,half-life,[2]; 0.05 mg,129 h
same,AUC(0-inf),[2]; 0.1 mg,37.6 ng·h/mL
same,AUC(0-t),"[2]; 0.1 mg, AUC0–24, mean (SD)",3.16 ng·h/mL
same,Cmax,"[2]; 0.1 mg, mean (SD)",0.214 ng/mL
same,Tmax,"[2]; 0.1 mg, Tmax, median (min, max)",1.02 h
same,Vd/F,"[2]; 0.1 mg, mean (SD)",839 L
same,half-life,[2]; 0.1 mg,229 h
same,AUC(0-inf),[2]; 0.2 mg,92.7 ng·h/mL
same,Tmax,[2]; 0.2 mg,1.03 h
same,AUC(0-t),"[2]; 0.2 mg, AUC0–24, mean (SD)",9.13 ng·h/mL
same,AUC(0-t),"[2]; 0.2 mg, AUC0–t, mean (SD)",39.3 ng·h/mL
same,Cmax,"[2]; 0.2 mg, mean (SD)",0.788 ng/mL
same,Vd/F,"[2]; 0.2 mg, mean (SD)",678 L
same,half-life,[2]; 0.2 mg,212 h
same,AUC(0-inf),[2]; 0.4 mg,60.1 ng·h/mL
same,AUC(0-t),"[2]; 0.4 mg, AUC0–24, mean (SD)",13.5 ng·h/mL
same,AUC(0-t),"[2]; 0.4 mg, AUC0–t, mean (SD)",43.7 ng·h/mL
same,Cmax,"[2]; 0.4 mg, mean (SD)",1.83 ng/mL
same,Tmax,"[2]; 0.4 mg, Tmax, median (min, max)",2.03 h
same,Vd/F,"[2]; 0.4 mg, mean (SD)",1050 L
same,half-life,[2]; 0.4 mg,102 h
same,AUC(0-inf),[2]; 0.6 mg,120 ng·h/mL
same,AUC(0-t),"[2]; 0.6 mg, AUC0–24, mean (SD)",37.9 ng·h/mL
same,AUC(0-t),"[2]; 0.6 mg, AUC0–t, mean (SD)",97.9 ng·h/mL
same,Cmax,"[2]; 0.6 mg, mean (SD)",4.1 ng/mL
same,Tmax,"[2]; 0.6 mg, Tmax, median (min, max)",0.835 h
same,Vd/F,"[2]; 0.6 mg, mean (SD)",441 L
same,half-life,[2]; 0.6 mg,58.6 h
same,AUC(0-inf),[2]; 0.9 mg,188 ng·h/mL
same,AUC(0-t),"[2]; 0.9 mg, AUC0–24, mean (SD)",58.2 ng·h/mL
same,AUC(0-t),"[2]; 0.9 mg, AUC0–t, mean (SD)",160 ng·h/mL
same,Cmax,"[2]; 0.9 mg, mean (SD)",6.1 ng/mL
same,Tmax,"[2]; 0.9 mg, Tmax, median (min, max)",2 h
same,Vd/F,"[2]; 0.9 mg, mean (SD)",468 L
same,half-life,[2]; 0.9 mg,60.4 h
same,AUC(0-inf),[2]; 1 mg,200 ng·h/mL
same,AUC(0-t),"[2]; 1 mg, AUC0–24, mean (SD)",85.1 ng·h/mL
same,AUC(0-t),"[2]; 1 mg, AUC0–t, mean (SD)",182 ng·h/mL
same,Cmax,"[2]; 1 mg, mean (SD)",10.6 ng/mL
same,Tmax,"[2]; 1 mg, Tmax, median (min, max)",1.03 h
same,Vd/F,"[2]; 1 mg, mean (SD)",415 L
same,half-life,[2]; 1 mg,52.9 h
same,AUC(0-inf),[2]; 1.1 mg,235 ng·h/mL
same,AUC(0-t),"[2]; 1.1 mg, AUC0–24, mean (SD)",91.6 ng·h/mL
same,AUC(0-t),"[2]; 1.1 mg, AUC0–t, mean (SD)",201 ng·h/mL
same,Cmax,"[2]; 1.1 mg, mean (SD)",13.2 ng/mL
same,Tmax,"[2]; 1.1 mg, Tmax, median (min, max)",1 h
same,Vd/F,"[2]; 1.1 mg, mean (SD)",549 L
same,half-life,[2]; 1.1 mg,71 h
same,"PARP activity, mean (SD)","[3]; multiple dosing 0.025 mg/day, n = 3",172 (206) % baseline
same,"PARP activity, mean (SD)","[3]; multiple dosing 0.05 mg/day, n = 3",141 (52.5) % baseline
same,"PARP activity, mean (SD)","[3]; multiple dosing 0.1 mg/day, n = 3",102 (98.0) % baseline
same,"PARP activity, mean (SD)","[3]; multiple dosing 0.2 mg/day, n = 3",14.7 (5.04) % baseline
same,"PARP activity, mean (SD)","[3]; multiple dosing 0.4 mg/day, n = 3",111 (96.5) % baseline
same,"PARP activity, mean (SD)","[3]; multiple dosing 0.6 mg/day, n = 4",24.7 (8.19) % baseline
same,"PARP activity, mean (SD)","[3]; multiple dosing 0.9 mg/day, n = 4",34.7 (27.4) % baseline
same,"PARP activity, mean (SD)","[3]; multiple dosing 1.1 mg/day, n = 2",16.3 (5.63) % baseline
same,Median PFS,[4]; n = 14,34.6 weeks
same,ORR,[4]; n = 14,50.0%
same,CBR,"[4]; n = 14, CR + PR + SD ≥24 weeks",85.7%
same,Median PFS,"[5]; 1.0 mg/day, ovarian/peritoneal, BRCA1/2 mutation, analysis on 14 patients",36.4 weeks and 36.4 ^c weeks
same,ORR,"[5]; 1.0 mg/day, ovarian/peritoneal, BRCA1/2 mutation, n = 12",41.7%
same,CBR,"[5]; 1.0 mg/day, ovarian/peritoneal, BRCA1/2 mutation, n = 12, CR + PR + SD ≥24 weeks",66.7%
same,CBR lasting at least 24 weeks,"[5]; any dose level, BRCA-mutated ovarian cancer with measurable disease, n = 25",76%
same,Median PFS,"[6]; SCLC, n = 23",11.1 weeks
same,ORR,"[6]; SCLC, n = 23",8.7%
same,CBR,"[6]; SCLC, n = 23, CR + PR + SD ≥16 weeks",26.1%
same,duration of response,[6]; the two SCLC patients with PR,12.0 weeks
same,ORR,"[7]; 1.0 mg/day, pancreatic, n = 10",20.0%
same,CBR,"[7]; 1.0 mg/day, pancreatic, n = 10, CR + PR + SD ≥16 weeks",30.0%
same,CBR ≥16 weeks,[7]; 13 patients with pancreatic cancer from Part 1 and Part 2,31%
same,CBR,[8],23.1%
same,urinary elimination kinetics of the parent compound,[9],linear urinary elimination kinetics
same,trapping PARP–DNA complexes at sites of single-strand DNA breaks,[10],most potent PARP1/2 inhibitor in vitro
same,trapping PARP–DNA complexes at sites of single-strand DNA breaks,[10]; listed as Talazoparib,superior in trapping PARP–DNA
same,catalytic activity compared with olaparib and rucaparib,[11],equivalent catalytic activity to olaparib and rucaparib
